The structures appear in SMILES notation.

The data set is described as follows: Toxicity liver stage against HepG2, at 10uM. In kind it is cell-based. On the set-up: test concentration 10 uM, cell line HepG2-A16-CD81EGFP. Particulars: human, HepG2-A16-CD81EGFP cells; read-out: INHIBITION
The method in brief: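 Uninfected HepG2-A16-CD81EGFP cells, 3 × 10^3 per well, 1536-well, plated on prespotted compound at 10 μM final, parasite-free screening media added to match infected plates; puromycin 10 μM positive, DMSO 0.5% negative; run in parallel with 48 h PbLuc assay at 37 °C, 5% CO2; viability by CellTiter-Glo luminescence, normalized to controls.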
Take `CN1CCN(C(C)(C)CNC(=O)C2CCCN2S(C)(=O)=O)CC1` (stereo unspecified): the cytotoxicity at 10 µM is 7.45%.

As for `CC(C)(O)CSCCNC(=O)c1cc(F)ccc1F`, the cytotoxicity at 10 µM was -4.11%.

On to `COCCO[C@@H]1CCN(C(=O)c2ccc(C)o2)[C@@H]1Cc1cccnc1`, for which the cytotoxicity at 10 µM is -12.2%.

Take `O=S(=O)(c1ccccc1F)N1CCCCC1c1cc[nH]n1` (stereo unspecified): the cytotoxicity at 10 µM is 1.22%. For the compound `Cc1nc(C)n(CC2CCCCN2CCCN2CCCC2=O)n1` (stereo unspecified), the cytotoxicity at 10 µM was -2.35%. The value for `O=C(c1nn(-c2ccccc2F)cc1O)N1CCCC1` was -4.99%. As for `CC(C)c1noc(CCCC(=O)NCC2CCS(=O)(=O)C2)n1` (stereo unspecified), the cytotoxicity at 10 µM is -22.3%.

Regarding `Cc1noc(C)c1CN1CCc2ncnc(-c3cnn(C)c3)c2CC1`, the cytotoxicity at 10 µM is -98.4%. Regarding `O=C1NCC[C@]12CN(Cc1nccs1)C[C@H]2c1ccccc1`, the cytotoxicity at 10 µM turned out to be 11%. Turning to `O=C(c1cccc(-n2cnnc2)c1)N1C[C@@H](O)[C@H](N2CCOCC2)C1`, the cytotoxicity at 10 µM was determined as 2.26%.

For the compound `c1cncc(CN2CCc3c(CNc4nccs4)n[nH]c3C2)c1`, the cytotoxicity at 10 µM stood at 1.04%. As to `Clc1cc(NCc2ccncc2)nc2[nH]ccc12`, the cytotoxicity at 10 µM is 6.58%.

`COCC(=O)N[C@@H]1CN(Cc2ccc3c(c2)OCCO3)C[C@H]1O`: the cytotoxicity at 10 µM was -27.1%. With `Cc1cc(N(C)Cc2ncc(-c3ccccc3C(=O)O)s2)ncn1` the figure was -0.241%; with `CCOc1ccnc(N2CCCN(c3nc(C4CC4)ns3)CC2)n1`, 6.97%. The value for `O=C1CC[C@H]2CN(Cc3ncc[nH]3)CC[C@H]2N1CC1CCNCC1` was 11.6%; that for `CC(C)(C)n1cc(C2=CCN(CCc3ccccn3)CC2)cn1` was -0.505%; that for `COc1cccc2ccc(CN3CCN(c4ccncc4)CC3)nc12` was -1.36%. `COCCNC(=O)Nc1cccc2c1CCN(S(C)(=O)=O)C2`: the cytotoxicity at 10 µM stood at 7.37%.

`CCN1CCC2(CCC1=O)CN(c1cnc3ccccc3n1)CCN2C` (stereo unspecified): the cytotoxicity at 10 µM was determined as 1.79%. `O=C(NCCSCc1ccc(Br)s1)C1CCCN(c2cnccn2)C1` (stereo unspecified): the cytotoxicity at 10 µM is 5.34%. In the case of `O=C1N(Cc2cccc(Cl)c2)CCC12CCCNC2` (stereo unspecified), the cytotoxicity at 10 µM is -16.5%.

Take `Cc1occc1C(=O)N1CCc2ncnc(C3CCOC3)c2CC1` (stereo unspecified): the cytotoxicity at 10 µM was -85%. As for `COc1c(C2CCCN2c2ncnc3ccsc23)c(C)nn1C` (stereo unspecified), the cytotoxicity at 10 µM is 18.6%. In the case of `Cc1nnc(NCCC(=O)NCc2ccccc2)c(C#N)c1C`, the cytotoxicity at 10 µM was -3.57%. The value for `COc1cc(CN(C)[C@@H]2COC[C@H]2c2ccc(F)cc2)cc(OC)c1` was 7.67%; that for `CCNC(=O)NC(=O)CN1CCCC1c1nc(C2CCCCC2)co1` (stereo unspecified) was 8.08%; that for `CC(=O)Nc1ccc(Oc2cc(C)nc(C3CCNCC3)c2)cc1` was 2.69%.

For the compound `COc1ccc(Cl)cc1CNCCCn1ccnc1`, the cytotoxicity at 10 µM stood at 8.32%. On to `Cc1ccc(C(=O)N(C)Cc2csc(Br)c2)c(=O)[nH]1`, for which the cytotoxicity at 10 µM was 15.3%. As for `Cc1cccc(NCC(=O)NC2(C#N)CCCC2)c1C(=O)N1CCCC1`, the cytotoxicity at 10 µM was -0.69%. Consider `CC(C)c1nc(C2CCCN(C(=O)Cc3cccnc3)C2)no1` (stereo unspecified), for which the cytotoxicity at 10 µM was -8.97%. In the case of `O=C(O)c1cc(-c2cc[nH]n2)cc(S(=O)(=O)N2CCCCCC2)c1`, the cytotoxicity at 10 µM was -4.88%. In the case of `CCC(C)NC(=O)CCc1ccnc2ccccc12` (stereo unspecified), the cytotoxicity at 10 µM was determined as 5.44%. For `CN(C)C(=O)N1CCN(c2cc(N3CCCC3CO)ncn2)CC1` (stereo unspecified), the cytotoxicity at 10 µM was -1.81%. Consider `Cc1noc(C)c1C(=O)N(C)C(C)c1ccncc1` (stereo unspecified), for which the cytotoxicity at 10 µM stood at 0.66%.

Consider `CNC(=O)CC1CCN(Cc2nc(-c3ccc(SC)cc3)oc2C)CC1`, for which the cytotoxicity at 10 µM was -8.97%. `CCc1ncnc(N2CCOCC2C2CC2)c1F` (stereo unspecified): the cytotoxicity at 10 µM was -6.62%. `O=C(Cn1cccn1)N1CCC(Cn2cc(-c3ccsc3)nn2)CC1`: the cytotoxicity at 10 µM is -0.554%. Turning to `Cc1ccc(CN2CCC3(CC2)CC(N2CCN(C)CC2)CO3)s1` (stereo unspecified), the cytotoxicity at 10 µM is -94.6%.

Take `CC(C)NC(=O)[C@H]1CCS(=O)(=O)[C@@H]2CN(c3ncccn3)C[C@H]12`: the cytotoxicity at 10 µM is -123%. In the case of `COc1c(C2CCCN2C(=O)c2ccoc2C)c(C)nn1C` (stereo unspecified), the cytotoxicity at 10 µM is 0.243%. Take `CN(CCC(F)(F)F)C(=O)c1nc(S(C)(=O)=O)n2ccccc12`: the cytotoxicity at 10 µM was -7.51%. With `CC(NC(=O)COc1nc(C(C)(C)C)no1)c1ccco1` (stereo unspecified) the figure was -5.41%. In the case of `Cc1cnn(C2CN(CC(O)c3ccc(F)cc3)C2)c1` (stereo unspecified), the cytotoxicity at 10 µM is 11.9%. As for `CC(C(=O)O)n1nc(C(F)(F)F)c(Cl)c1C1CC1` (stereo unspecified), the cytotoxicity at 10 µM worked out at 2.01%. In the case of `CN(Cc1nc(N)c2ccccc2n1)CC1CCCN1c1cccnn1` (stereo unspecified), the cytotoxicity at 10 µM is -1.4%. Turning to `Cc1cncc(C(=O)N[C@@H]2CC[C@@H](N3CCOCC3)[C@@H]2O)c1`, the cytotoxicity at 10 µM amounted to 0.331%.

With `COCCN1C(=O)[C@@H]2CC[C@H]1CN(C(=O)COc1ccc(F)c(Cl)c1)C2`, the cytotoxicity at 10 µM was -0.447%.

On to `COc1ccccc1COCC(O)CN(C)Cc1cccc(Cl)c1` (stereo unspecified), for which the cytotoxicity at 10 µM is -1.28%.

`Cc1nc(CN2C(=O)C[C@H]3[C@H]2CCN3CC2CCOC2)cs1` (stereo partly specified): the cytotoxicity at 10 µM was -151%.

For the compound `CCc1nn(C)c2[nH]nc(NC(=O)c3ccccc3COC)c12`, the cytotoxicity at 10 µM was determined as 6.16%. Consider `Cc1cccc(CN2CCOC3(COCCN(CCN(C)C)C3)C2)n1` (stereo unspecified), for which the cytotoxicity at 10 µM was -113%. On to `Cc1cnn(CC2CCCN2C(=O)c2ccc(C(N)=O)cn2)c1` (stereo unspecified), for which the cytotoxicity at 10 µM was -4.64%. As to `Cc1nc[nH]c1-c1nccn1CCN(C)S(C)(=O)=O`, the cytotoxicity at 10 µM is -6.03%. Take `CN(C)S(=O)(=O)N1CCCCCC1c1cc(-c2ccc(F)cc2)no1` (stereo unspecified): the cytotoxicity at 10 µM turned out to be 10.6%. With `CC(C)COc1ccc(C2SCC(=O)Nc3c2c(=O)[nH]n3C(C)C)cc1` (stereo unspecified) the figure was 8.74%; with `Cc1cnn(CC2CCCN2C(=O)c2ccc3[nH]nnc3c2)c1` (stereo unspecified), 1.03%; with `OCC1CCC2(CC1)CN(Cc1ccccc1F)Cc1ccccc1O2` (stereo unspecified), 3.68%. With `Cn1cccc(NC(=O)N2CCC(Cc3ccccc3)C2)c1=O` (stereo unspecified) the figure was 11.9%; with `Cc1cc(CC(C)NC(=O)Cc2cc(F)ccc2C)[nH]n1` (stereo unspecified), -42.9%. On to `COCCN1CCc2c(cnc(-c3ccccc3)c2C(=O)O)C1`, for which the cytotoxicity at 10 µM was found to be 2.24%. On to `O=C(CN1CCC(c2ccccc2)C1)NC(=O)NCC(F)(F)F` (stereo unspecified), for which the cytotoxicity at 10 µM is -12.1%. Regarding `Cc1nc(N2CCOc3ccc(CO)cc3C2)c2nc(C)oc2n1`, the cytotoxicity at 10 µM came out at 7.91%. With `CN(C)C(=O)c1cccc(C2CNCCN2C)c1` (stereo unspecified), the cytotoxicity at 10 µM is -3.15%. Consider `CCCC(=O)N1C[C@@H]2CCN(c3cnccn3)C[C@@H]2C1`, for which the cytotoxicity at 10 µM is -1.48%. `Cc1cccn2c(=O)cc(CN3CCCCC3Cn3cncn3)nc12` (stereo unspecified): the cytotoxicity at 10 µM is 10.7%.

As to `CCN1CCC(NC(=O)CN2CCc3c(ncn3C)C2)CC1`, the cytotoxicity at 10 µM was determined as 1.85%. For `CC(C)NC(=O)N1CCN(S(=O)(=O)C2CC2)CC2(CNC(=O)C2)C1` (stereo unspecified), the cytotoxicity at 10 µM is 1%. Turning to `COc1ccc(-n2ccc(C(=O)NCCN3CCC(C)CC3)n2)cc1`, the cytotoxicity at 10 µM is -6.48%. The value for `O=C(c1ccc(F)c(F)c1)N1CCCSCC1CN1CCCC1` (stereo unspecified) was -0.524%. As to `CN(C)C(C(=O)NCCSc1ncn[nH]1)c1cccc(F)c1` (stereo unspecified), the cytotoxicity at 10 µM was -1.64%. Turning to `Cc1cccc(CN2CC3(CCN(C4CCOC4)CC3)OCC2=O)n1` (stereo unspecified), the cytotoxicity at 10 µM was -2.92%. With `Cc1nn(C)c(C)c1-c1cnc(CC2CCNC2)cn1` (stereo unspecified), the cytotoxicity at 10 µM was -8.41%. As to `Cc1ccc(N2CCCC(NCc3cscn3)C2)nn1` (stereo unspecified), the cytotoxicity at 10 µM is -7.2%. Regarding `CCc1cnc(N)nc1NCc1ccc(OC)cc1OC`, the cytotoxicity at 10 µM was found to be 14.7%. On to `CCn1c(C)nc2cc(NC(=O)CC3CCN(S(C)(=O)=O)CC3)ccc21`, for which the cytotoxicity at 10 µM came to 4.39%. As for `CS(=O)(=O)CCSCc1cc(F)cc2cccnc12`, the cytotoxicity at 10 µM is -1.46%. In the case of `O=C1C[C@H]2[C@H](CCN2C(=O)c2ccno2)N1CC1CC1`, the cytotoxicity at 10 µM was 2.77%. The value for `N#Cc1ccc(NCCNc2ccc(C(F)(F)F)cn2)nc1` was 73%; that for `CCc1cc(C(=O)N2CCCn3nc(CCC(=O)O)cc3C2)cs1` was -3.32%. Regarding `CCN1C(=O)C2(CCCCC2)NC12CCSCC2`, the cytotoxicity at 10 µM is -149%. As for `Cn1nc(CNC(=O)c2ccc3nsnc3c2)c2c1CCOC2`, the cytotoxicity at 10 µM was 6.53%.

Take `Cc1cc(C(F)(F)F)cc(N2CCN(Cc3ccccc3)CC(O)C2)n1` (stereo unspecified): the cytotoxicity at 10 µM was determined as 0.165%. The value for `Cc1cnccc1N1CCCN(C(=O)CCc2n[nH]c(C)c2C)CC1` was -3.79%. For `O=C(O)CC(NC(=O)c1cc(Br)c[nH]1)c1ccccc1` (stereo unspecified), the cytotoxicity at 10 µM is 1.22%. Turning to `COc1ccccc1C(NCc1ccc(SC)cc1)c1nccn1C` (stereo unspecified), the cytotoxicity at 10 µM is -11.6%. Turning to `CNC(=O)COc1cccc(CNC(=O)c2c(C)noc2C)c1`, the cytotoxicity at 10 µM is -4.93%. Take `Cn1nc(CNC(=O)C2CC2)cc1C1CC1`: the cytotoxicity at 10 µM amounted to 1.96%.

On to `COc1ccc(CN2CCO[C@H]3CN(C(=O)C4CC4)CC[C@H]3C2=O)cc1`, for which the cytotoxicity at 10 µM was -147%. With `COc1ncccc1CNC1CCc2c(ccc(=O)n2C)C1` (stereo unspecified), the cytotoxicity at 10 µM is -103%. With `CN(C)C(=O)c1ccccc1NCCCOc1cccc(C#N)c1` the figure was 4.52%; with `COCCc1noc(-c2cc(Cl)c3c(c2)OCCCO3)n1`, 3.61%. Turning to `CN1CCN([C@@H]2CCN(Cc3ccc4cc(F)ccc4n3)C[C@H]2O)CC1`, the cytotoxicity at 10 µM was -4.1%. The value for `COCC(=O)N1CC[C@@H](N2CCOCC2)[C@@H]1Cc1cccnc1` was -95.5%; that for `O=C(Nc1cccnc1)[C@H]1CN(Cc2cccs2)C[C@H]2OCC[C@@H]12` was -109%.
